The EternaBench riboswitch data

System: MS2 coat protein
Assay: apparent Kd, MS2 coat protein; higher = weaker binding; RNA-MaP array; tryptophan 2.4 mM where present
Outline: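 Designs on Illumina sequencing-chip clusters, transcribed by stalled E. coli RNA polymerase, were exposed to SNAP-549-labelled MS2 coat protein in doubling steps from 0.7 or 1.5 nM up to 3 µM, without and then with constant ligand. The buffer held 100 mM Tris-HCl pH 7.5, 80 mM KCl, 4 mM MgCl2, BSA, DTT, yeast tRNA and Tween-20. Apparent Kd values are medians of filtered per-cluster binding-curve fits to green signal normalised to red-channel RNA signal and control-cluster median Fmax.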

[1] = designed as: ON switch for tryptophan, no ligand
[2] = ligand present: tryptophan, designed as: ON switch for tryptophan
[3] = designed as: OFF switch for tryptophan, no ligand
[4] = ligand present: tryptophan, designed as: OFF switch for tryptophan

Row | Sequence | apparent Kd [1] | apparent Kd [2] | apparent Kd [3] | apparent Kd [4]
1 | GACCCAUGAGUUGUAAAAGCUCAUGGGUCGCGAGGACCGGUACGGCCGCCACUCGGCUGUACAUGAGGAUCACCCAUGUCAGGGU | 0.134 µM | 0.761 µM |  | 
2 | UGUCGGCGUAAGUUGGCAUGUCUUGCUGGUCGAGGACCGGUACGGCCGCCACUCGAUCCUUCGCACAUGAGGAUCACCCAUGUUG | 0.0183 µM | 0.0171 µM |  | 
3 | GAUAUGGAAACAUGUCAGAUCCUUACCGGUCGAGGACCGGUACGGCCGCCACUCGAAAACGAGGAACAUGAGGAUCACCCAUGUA |  |  | 0.0497 µM | 0.0875 µM
4 | GGGAGGGAGGCGGCCGCCACUGAUUUUCAUAUAUAUAUAACAUGAGGAUCACCCAUGUAGAUAUACAGGACCGGGCCUUUUUUUU | 0.0204 µM | 0.0195 µM |  | 
5 | GUCUUGGGAUCGGCCGCCACUACAUGAGGAUCACCCAUGUGGACAAAUAGGGUUUUUAAGCUCGGUAGGACCGGGAUUCGGACAU |  |  | 0.0129 µM | 0.0569 µM
6 | AUUCAUGGAAACAUGACAUACAUUACCGGUCGAGGACCGGUACGGCCGCCACUCGGUUGGUGGCACAUGAGGAUCACCCAUGUUA | 0.0268 µM | 0.0267 µM |  | 
